Source: ChEMBL document CHEMBL3297702, “Improving photodynamic inactivation of bacteria in dentistry: highly effective and fast killing of oral key pathogens with novel tooth-colored type-II photosensitizers” (J Med Chem, 2014)
One block for each compound: values may come before it. Active and inactive are the calls of the source. No cut-off for these calls is given here.

Columns and labels:
[1] = system: Enterococcus faecalis; assay: Photodynamic inactivation of Enterococcus faecalis ATCC 29212 assessed as reduction of log10 CFU at 1 to 250 uM preincubated for 10 secs followed by irradiation with 150 j/cm'2 for 120 secs measured after 24 hrs by agar plating method; type: functional, organism-based
In short: (§1)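 E. faecalis ATCC 29212, aerobic overnight BHI culture at 37 °C, was harvested at stationary phase and suspended in PBS at 10^7–10^8 bacteria/mL. It was mixed 1:1 with PS to 0–250 µM final, held 10 s, then illuminated (1260 ± 50 mW/cm2) or kept dark. Dilutions were plated on Mueller-Hinton agar, aerobic 37 °C 24 h, CFU counted. Medians of three independent triplicate experiments, referred to untreated controls.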

[2] = system: Enterococcus faecalis; assay: Photodynamic inactivation of Enterococcus faecalis ATCC 29212 assessed as reduction of log10 CFU at 5 uM incubated prior to irradiation with 150 j/cm'2 for 120 secs measured after 24 hrs by agar plating method (reference value: <1 no unit); type: functional; in short: as §1
[3] = system: Enterococcus faecalis; assay: Photodynamic inactivation of Enterococcus faecalis ATCC 29212 assessed as reduction of log10 CFU at 100 uM incubated prior to irradiation with 25 j/cm'2 for 20 secs measured after 24 hrs by agar plating method (reference value: <1 no unit); type: functional; in short: as §1
[4] = system: Aggregatibacter actinomycetemcomitans; assay: Photodynamic inactivation of Aggregatibacter actinomycetemcomitans ATCC 43718 assessed as reduction of log10 CFU at 5 uM incubated prior to irradiation with 50 j/cm'2 for 40 secs measured after 48 hrs by agar plating method (reference value: <1 no unit); type: functional, Y4
In short: (§2)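 A. actinomycetemcomitans ATCC 43718 cultured overnight in BHI broth under anaerobic conditions, 37 °C with shaking. Stationary-phase cells were spun down, taken up in PBS to 10^7–10^8/mL, and combined 1:1 with PS (final 0–250 µM) or water. After 10 s they were irradiated at 1260 ± 50 mW/cm2 or kept dark. Serial dilutions went onto BHI agar, incubated anaerobically at 37 °C for 48 h, and CFU were scored. Results are medians from 3 experiments × triplicate versus untreated controls.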

[5] = system: Streptococcus mutans; assay: Photodynamic inactivation of Streptococcus mutans ATCC 25175 assessed as reduction of log10 CFU at 1 uM incubated prior to irradiation with 150 j/cm'2 for 120 secs measured after 48 hrs by agar plating method (reference value: <1 no unit); type: functional
[6] = system: Aggregatibacter actinomycetemcomitans; assay: Photodynamic inactivation of Aggregatibacter actinomycetemcomitans ATCC 43718 assessed as reduction of log10 CFU at 10 uM incubated prior to irradiation with 150 j/cm'2 for 120 secs measured after 48 hrs by agar plating method relative to control; type: functional, Y4; in short: as §2
[7] = system: Aggregatibacter actinomycetemcomitans; assay: Photodynamic inactivation of Aggregatibacter actinomycetemcomitans ATCC 43718 assessed as reduction of log10 CFU at 1 to 250 uM incubated prior to irradiation with 50 j/cm'2 for 40 secs measured after 48 hrs by agar plating method; type: functional; details: Y4; in short: as §2
[8] = system: Enterococcus faecalis; assay: Photodynamic inactivation of Enterococcus faecalis ATCC 29212 assessed as reduction of log10 CFU at 100 uM incubated prior to irradiation with 150 j/cm'2 for 120 secs measured after 24 hrs by agar plating method (reference value: <1 no unit); type: functional; in short: as §1
[9] = system: Actinomyces naeslundii; assay: Photodynamic inactivation of Actinomyces naeslundii T14V assessed as reduction of log10 CFU at 100 uM incubated prior to irradiation with 150 j/cm'2 for 120 secs measured after 48 hrs by agar plating method (reference value: <1 no unit); type: functional
In short: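 A. naeslundii T14V grown overnight at 37 °C, shaken, aerobically in BHI broth. Harvested at stationary phase, resuspended in PBS to 10^7–10^8 bacteria/mL (OD600). Mixed 1:1 with PS (final 0–250 µM) or water, 10 s incubation, then blue photopolymerizer light (1260 ± 50 mW/cm2) or dark. Tenfold dilutions plated on blood agar, aerobic 37 °C 48 h, CFU counted; medians of three independent experiments in triplicate.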

[10] = system: Enterococcus faecalis; assay: Photodynamic inactivation of Enterococcus faecalis ATCC 29212 assessed as reduction of log10 CFU at 10 uM incubated prior to irradiation with 50 j/cm'2 for 40 secs measured after 24 hrs by agar plating method (reference value: <1 no unit); type: functional; in short: as §1
[11] = Photobleaching of the compound irradiated with laser energy at 405 nm for 5 mins; type: physicochemical; set-up: dose or concentration left out as unconfirmed
[12] = system: Enterococcus faecalis; assay: Photodynamic inactivation of Enterococcus faecalis ATCC 29212 assessed as reduction of log10 CFU at 5 uM incubated prior to irradiation with 25 j/cm'2 for 20 secs measured after 24 hrs by agar plating method (reference value: <1 no unit); type: functional; in short: as §1
[13] = Octanol-water partition coefficient, log P of the compound at 1 x 10^-4 mol at room temperature after 10 mins by UV/vis spectroscopic analysis; type: physicochemical
[14] = system: Streptococcus mutans; assay: Photodynamic inactivation of Streptococcus mutans ATCC 25175 assessed as reduction of log10 CFU at 100 uM incubated prior to irradiation with 50 j/cm'2 for 40 secs measured after 48 hrs by agar plating method (reference value: <1 no unit); type: functional
[15] = system: Enterococcus faecalis; assay: Photodynamic inactivation of Enterococcus faecalis ATCC 29212 assessed as reduction of log10 CFU at 10 uM incubated prior to irradiation with 25 j/cm'2 for 20 secs measured after 24 hrs by agar plating method (reference value: <1 no unit); type: functional; in short: as §1
[16] = system: Enterococcus faecalis; assay: Photodynamic inactivation of Enterococcus faecalis ATCC 29212 assessed as reduction of log10 CFU at 5 uM incubated prior to irradiation with 50 j/cm'2 for 40 secs measured after 24 hrs by agar plating method (reference value: <1 no unit); type: functional; in short: as §1
[17] = system: Enterococcus faecalis; assay: Photodynamic inactivation of Enterococcus faecalis ATCC 29212 assessed as reduction of log10 CFU at 1 uM incubated prior to irradiation with 150 j/cm'2 for 120 secs measured after 24 hrs by agar plating method (reference value: <1 no unit); type: functional; in short: as §1
[18] = Induction of singlet oxygen generation measured over 20 mins by luminescence assay; type: physicochemical
[19] = system: Enterococcus faecalis; assay: Photodynamic inactivation of Enterococcus faecalis ATCC 29212 assessed as reduction of log10 CFU at 10 uM incubated prior to irradiation with 150 j/cm'2 for 120 secs measured after 24 hrs by agar plating method (reference value: <1 no unit); type: functional; in short: as §1
[20] = system: Enterococcus faecalis; assay: Photodynamic inactivation of Enterococcus faecalis ATCC 29212 assessed as reduction of log10 CFU at 1 uM incubated prior to irradiation with 50 j/cm'2 for 40 secs measured after 24 hrs by agar plating method (reference value: <1 no unit); type: functional; in short: as §1
[21] = system: Enterococcus faecalis; assay: Photodynamic inactivation of Enterococcus faecalis ATCC 29212 assessed as reduction of log10 CFU at 1 uM incubated prior to irradiation with 25 j/cm'2 for 20 secs measured after 24 hrs by agar plating method (reference value: <1 no unit); type: functional; in short: as §1
[22] = system: Enterococcus faecalis; assay: Photodynamic inactivation of Enterococcus faecalis ATCC 29212 assessed as reduction of log10 CFU at 100 uM incubated prior to irradiation with 50 j/cm'2 for 40 secs measured after 24 hrs by agar plating method (reference value: <1 no unit); type: functional; in short: as §1

- Stability [11]: Unstable
- logP at 10 min [13]: -1.3
- Activity [18]: Active
SMILES: O=C1C(C[n+]2ccccc2)=Cc2cccc3cccc1c23.[Cl-]
- Activity [1]: Active
- log10cfu [2]: >6
- log10cfu [3]: >6
- log10cfu [4]: >6
- log10cfu [5]: <3
- log10cfu [6]: >6
- Activity [7]: Active
- log10cfu [8]: >6
- log10cfu [9]: > 5
- log10cfu [10]: >6
- log10cfu [12]: <1
- log10cfu [14]: >6
- log10cfu [15]: <3
- log10cfu [16]: <3
- log10cfu [17]: <3
- log10cfu [19]: >6
- log10cfu [20]: <1
- log10cfu [21]: <1
- log10cfu [22]: >6

- Stability [11]: Unstable
- logP at 10 min [13]: -1.4
- Activity [18]: Active
SMILES: C[N+](C)(C)CC1=Cc2cccc3cccc(c23)C1=O.[Cl-]
- Activity [1]: Active
- log10cfu [2]: >6
- log10cfu [3]: >6
- Activity [7]: Active
- log10cfu [8]: >6
- log10cfu [10]: <3
- log10cfu [12]: <1
- log10cfu [15]: <1
- log10cfu [16]: <3
- log10cfu [17]: <3
- log10cfu [19]: >6
- log10cfu [20]: <1
- log10cfu [21]: <1
- log10cfu [22]: >6

- Stability [11]: Unstable
- logP at 10 min [13]: -1.3
- Activity [18]: Active
SMILES: C[N+](C)(CCO)CC1=Cc2cccc3cccc(c23)C1=O.[Cl-]
- log10cfu [2]: <3
- log10cfu [3]: >6
- log10cfu [4]: <3
- log10cfu [5]: <1
- log10cfu [6]: >6
- log10cfu [8]: >6
- log10cfu [9]: > 5
- log10cfu [10]: <3
- log10cfu [12]: <1
- log10cfu [14]: >6
- log10cfu [15]: <3
- log10cfu [16]: <1
- log10cfu [17]: <1
- log10cfu [19]: >6
- log10cfu [20]: <1
- log10cfu [21]: <1
- log10cfu [22]: >6
